Assay results reported in ChEMBL document CHEMBL5653606 (J Pharmacol Exp Ther, 2011).
Active and inactive are the calls of the source.

Tests used:
[1] = molecular target: T1, Fatty-acid amide hydrolase 1 (Homo sapiens) (UniProt O00519); test: Inhibition of FAAH in human brain at 10 uM in presence of FP-rhodamine by competitive activity-based protein profiling method; assay type: tissue-based
T1 sequence (whole entry): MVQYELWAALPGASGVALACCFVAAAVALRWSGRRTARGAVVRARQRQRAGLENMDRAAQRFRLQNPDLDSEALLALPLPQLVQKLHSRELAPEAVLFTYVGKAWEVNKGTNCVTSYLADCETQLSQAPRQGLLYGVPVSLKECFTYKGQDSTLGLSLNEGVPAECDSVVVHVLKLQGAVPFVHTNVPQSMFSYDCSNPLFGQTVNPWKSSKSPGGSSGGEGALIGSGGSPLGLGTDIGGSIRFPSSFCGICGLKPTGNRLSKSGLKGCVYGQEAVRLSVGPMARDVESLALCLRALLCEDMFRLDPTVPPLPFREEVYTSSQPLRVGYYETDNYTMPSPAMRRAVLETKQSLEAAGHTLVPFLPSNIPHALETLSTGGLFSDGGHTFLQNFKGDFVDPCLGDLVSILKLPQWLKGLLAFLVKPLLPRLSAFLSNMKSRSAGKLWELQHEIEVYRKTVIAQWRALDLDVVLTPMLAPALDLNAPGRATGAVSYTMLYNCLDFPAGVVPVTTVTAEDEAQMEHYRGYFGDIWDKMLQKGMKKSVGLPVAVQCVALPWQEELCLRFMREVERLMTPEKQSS
In short: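 Competitive ABPP on human and mouse brain, liver and heart proteomes (membrane and soluble fractions), exposed to compound at 10 or 100 μM or to DMSO. Serine hydrolases were then labeled with FP-rhodamine. Gels were read by fluorescence scanning, and loss of band labeling (FAAH or other hydrolases by kDa) was judged.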

[2] = molecular target: T2, Fatty-acid amide hydrolase 1 (Rattus norvegicus, UniProt P97612); test: Inhibition of rat FAAH assessed as kinact/Ki ratio incubated for 15 min in presence of glutamate dehydrogenase by 384-well format microplate reader assay
T2 sequence (P97612 whole entry): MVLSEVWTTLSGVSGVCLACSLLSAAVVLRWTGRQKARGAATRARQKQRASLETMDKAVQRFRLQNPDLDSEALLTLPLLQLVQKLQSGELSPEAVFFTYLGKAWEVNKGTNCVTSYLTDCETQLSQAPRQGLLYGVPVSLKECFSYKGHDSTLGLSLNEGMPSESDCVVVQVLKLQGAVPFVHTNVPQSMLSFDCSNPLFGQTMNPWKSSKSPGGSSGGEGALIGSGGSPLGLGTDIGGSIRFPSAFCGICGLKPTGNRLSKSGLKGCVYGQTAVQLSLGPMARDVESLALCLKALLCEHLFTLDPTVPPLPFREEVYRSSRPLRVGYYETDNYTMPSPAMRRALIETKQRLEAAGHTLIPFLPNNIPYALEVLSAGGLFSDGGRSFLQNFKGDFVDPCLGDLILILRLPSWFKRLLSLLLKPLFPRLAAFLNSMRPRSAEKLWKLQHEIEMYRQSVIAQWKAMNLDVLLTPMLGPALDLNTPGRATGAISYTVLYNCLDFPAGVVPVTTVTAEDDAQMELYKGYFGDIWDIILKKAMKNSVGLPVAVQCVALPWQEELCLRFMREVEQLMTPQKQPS

[3] = molecular target: T2, Fatty-acid amide hydrolase 1; test: Inhibition of rat FAAH assessed as kinact/Ki ratio incubated for 30 min in presence of glutamate dehydrogenase by 384-well format microplate reader assay
[4] = Oral bioavailability in dog; assay type: ADME, organism-based, Canis lupus familiaris; details: in vivo
[5] = Plasma concentration in rat at 1 mg/kg, po administered for 4 hrs by LC/MS analysis; assay type: ADME, organism-based
In short: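 Male Sprague-Dawley rats received a single oral dose of 1 mg/kg. Plasma (ng/ml) and brain (ng/g tissue) drug levels were measured at 1, 2, 4, 8 and 24 h after dosing.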

[6] = Tmax in rat at 5 mg/kg, po measured upto 24 hrs by LC/MS analysis; assay type: ADME, organism-based; details: in vivo
[7] = tested on: Rattus norvegicus; test: Antihyperalgesic activity in CFA induced Sprague-Dawley rat assessed as inhibition of mechanical allodynia at 0.1 mg/kg, po measured for 4 hrs by von frey test; assay type: functional, organism-based
In short: (§1)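 Male Sprague-Dawley rats (200–250 g) given 150 μl CFA (1 mg/ml in mineral oil) intraplantar in the hind paw. Mechanical paw withdrawal thresholds read with Von Frey hairs on day 5 postinjection. Dosed orally as nanocrystalline suspension in 2% polyvinylpyrrolidone/0.15% SDS in water, 10 ml/kg. PWTs taken 4 h postdose for dose-response, or at 1, 2, 4, 8, 24 h for time course.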

[8] = tested on: Rattus norvegicus; test: Antihyperalgesic activity in CFA induced Sprague-Dawley rat assessed as inhibition of mechanical allodynia at 1 mg/kg, po measured for 1 to 24 hrs by von frey test; assay type: functional, organism-based; details: time 1-24 hrs; in short: as §1
[9] = molecular target: T3, Fatty-acid amide hydrolase 1 (Rattus norvegicus) (UniProt P97612); test: In vivo inhibition of FAAH in CFA induced Sprague-Dawley rat plasma at 1 mg/kg, po measured for 1 to 24 hrs; assay type: functional, organism-based; details: time 1-24 hrs
T3 sequence (whole entry): T2 sequence (P97612 whole entry)

[10] = tested on: Rattus norvegicus; test: Antihyperalgesic activity in CFA induced Sprague-Dawley rat assessed as complete reduction of mechanical allodynia at 3 mg/kg, po in presence of CB1 antagonist SR141716 and CB2 antagonist SR144528 by von frey test; assay type: functional, organism-based; in short: as §1
[11] = tested on: Rattus norvegicus; test: Antihyperalgesic activity in MIA induced Sprague-Dawley rat assessed as reduction in mechanical allodynia at 3 mg/kg, po administered for 1 day and measured after 2 to 4 hrs; assay type: functional, organism-based
In short: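 Male Sprague-Dawley rats (220–270 g), isoflurane-anesthetized, given 2 mg MIA in 0.9% saline (50 μl) intra-articular into the knee. From day 14, oral dosing at 10 ml/kg once daily for 3 days in 4% 2-hydroxypropyl-β-cyclodextrin/1% ethanol in 0.01 M HCl. Celecoxib 30 mg/kg in 0.5% methylcellulose twice daily. Joint compression threshold by digital Randall-Selitto at 2 and 4 h postdose on days 1 and 3; n = 10/group.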

[12] = tested on: Mus musculus; test: Antinociceptive activity in C57BL6/J mouse assessed as effect in locomotive activity at 1 to 10 mg/kg, po administered for 4 hrs; assay type: functional, organism-based; details: dose 1-10 mg/kg
In short: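 Male C57BL/6J mice, 7 weeks old, n = 8/group, dosed orally at 1 or 10 mg/kg in PEG 300 (4 ml/kg). Tetrad tested 4 h postdose: locomotor activity, tail-immersion thermal nociception, catalepsy (assessed 60 s), body temperature. Means ± S.E.M. versus vehicle.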

## O=C(Nc1cccnn1)N1CCC(=Cc2cccc(Oc3ccc(C(F)(F)F)cn3)c2)CC1
[1]
  inhibition: Active
[2]
  IC50: 0.0267 µM
[3]
  IC50: 0.0111 µM
[4]
  bioavailability: 58%
[5]
  concentration at 4 h: 0.54 µM
[6]
  Tmax: 2 h
[7]
  Activity: Active
[8]
  Activity: Active
[9]
  inhibition: Active
[10]
  Activity: Active
[11]
  Activity: Active
[12]
  Activity: Non-Toxic
